Assay results collected from several papers.
Compare with care: the assays were run in different laboratories.
Target: Sodium-dependent serotonin transporter (SLC6A4, Homo sapiens, UniProt P31645)

CCN(CC)c1ccc(C2Nc3ccc(C(=O)c4ccccc4)cc3NC3=C2C(=O)CC(C)(C)C3)cc1 (stereo not shown)  Ki (cell-free assay, radioligand): > 10 µM
CCC(C)C(=O)[C@]12C(=O)[C@](CC=C(C)C)(C[C@H](CC=C(C)C)[C@@]1(C)CCC=C(C)C)C(=O)C(CC=C(C)C)=C2O (stereo partly shown)  Ki (ligand displacement, radioligand; cell membranes): 34 µM
CC(=O)N1C[C@H](CCN2CCC(c3c[nH]c4cc(Cl)ccc34)CC2)c2ccccc21  IC50 (ligand displacement, radioligand; cell membranes): 0.36 µM
CCCOC(=O)[C@@]12C[C@@H]1[C@@H](n1cnc3c(NC)nc(C#Cc4ccc(Cl)s4)nc31)[C@H](O)[C@@H]2O  Ki (ligand displacement, radioligand; cell membranes): > 10 µM
CC(C)c1nc2cc(OCCCCN3CCN(c4cccc5c4OCCO5)CC3)ccc2s1  Ki (ligand displacement, radioligand): 0.33 µM
CCCCN1CCC(COC(=O)c2ccc(N)c(OCF)c2)CC1  Ki (cell-free assay, radioligand): > 10 µM
CCn1c(-c2nc3cc(C(=O)N4CCC[C@@H](N)C4)cc(OC)c3n2C)cc2cccnc21  IC50 (transporter uptake): 39.8 µM
CNc1nc2cc(OCCCCN3CCC(c4cccc(Cl)c4Cl)CC3)ccc2s1  Ki (ligand displacement, radioligand): 0.062 µM
CCn1c(-c2nc3ccc(C(=O)N4CCCC(N)C4)cc3n2C)cc2ccccc21 (stereo not shown)  IC50 (transporter uptake): 20 µM
Cc1ccc2cccc(N3CCN(CCCCOc4ccc5sc(C(C)C)nc5c4)CC3)c2n1  Ki (ligand displacement, radioligand): 0.48 µM
